Shown are actives, neighbours in structure and some others; about 1.8% of the full set was active somewhere.
NPY-Y1 antag: NPY-Y1 (human) receptor antagonism | P25929 | HEK293-CNG Y1 cells, membrane potential fluorescence; NPY at EC95, then isoproterenol | inhibition, % at 3.6 µM | hit rate 1% among 200,000 | AID 1040;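 active = inhibition above the campaign mean inhibition of all tested compounds plus 3 SD, cut at about 20% in these data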
Target sequence (P25929 whole entry, looked up): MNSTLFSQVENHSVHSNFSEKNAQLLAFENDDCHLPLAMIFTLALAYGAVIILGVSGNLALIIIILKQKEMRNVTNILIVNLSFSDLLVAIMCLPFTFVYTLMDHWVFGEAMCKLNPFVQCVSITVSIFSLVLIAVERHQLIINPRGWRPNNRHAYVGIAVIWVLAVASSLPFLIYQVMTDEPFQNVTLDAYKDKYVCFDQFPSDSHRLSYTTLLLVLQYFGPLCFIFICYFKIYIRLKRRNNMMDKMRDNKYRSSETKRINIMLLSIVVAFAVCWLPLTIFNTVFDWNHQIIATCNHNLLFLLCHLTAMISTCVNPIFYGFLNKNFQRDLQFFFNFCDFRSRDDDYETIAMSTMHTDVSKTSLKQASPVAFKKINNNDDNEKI
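Material: HEK293 cells with Y1 receptor plus CNG channel; times: compound incubation 1 h at room temperature, readout 45 min post-stimulation; signal: fluorescence, membrane potential probe; read-out basis: fluorescence ratio normalized to % inhibition between controls; benchmarks: full-block control isoproterenol-only wells, zero-block control NPY plus isoproterenol wells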
NPY-Y2 antag: blocks the human neuropeptide Y Y2 receptor; P49146; NPY-Y2 expressing cells, antagonist mode; inhibition, % at 2.7 µM; hit rate 0.99% among 140,000; AID 793
NPY1 pot ag: potentiates or activates human NPY-Y1 receptor. P25929. NPY-Y1 expressing cells, potentiator/agonist activation. activation, % at 3.6 µM. hit rate 0.37% among 220,000. AID 1304; in the data active = activation above about 33%, passing the limit was not always enough;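 note: cells stimulated with NPY at EC10 then isoproterenol at EC100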
NPY-Y2 PAM-ag: human NPY-Y2 potentiation or agonism, primary screen | P49146 | cells expressing NPY-Y2, potentiator/agonist read-out | activation, % at 3.6 µM | hit rate 0.45% among 220,000; in the data active = activation above about 27%;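 note: cells stimulated with NPY near EC25 plus isoproterenol at EC100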
NPY1 antag conf: confirmation of human neuropeptide Y receptor Y1 antagonists | shares compounds with NPY-Y1 antag | HEK293-CNG NPY-Y1, membrane potential fluorescence, cAMP; NPY challenge against isoproterenol-raised cAMP | inhibition, % at 3.6 µM | hit rate 21% among 1,200 | AID 1254; in the data active = inhibition above about 20%
NPY2 antag ctr: counter-screen for NPY-Y1 antagonists: human NPY-Y2 antagonism. shares compounds with NPY-Y1 antag. hit rate 28% among 1,200. inhibition, % at 3.6 µM. HEK293 NPY-Y2 CNG membrane potential fluorescence; cells given NPY, then isoproterenol. AID 1255
Numbers stand for hits; – = inactive; · = not tested or not shown. Cut-off read from the data, not from the text of the source, unless noted: active = inhibition above about 17%; inactive = the rest.

SMILES	NPY-Y1 antag	NPY-Y2 antag	NPY1 pot ag	NPY-Y2 PAM-ag	NPY1 antag conf	NPY2 antag ctr
C#CC(CC)(CC)NC(=O)NC1CCCCC1	–	·	–	–	·	·
Cc1cccc(-c2noc(CCC(=O)NCc3ccccc3)n2)c1	–	–	–	–	·	·
CN(C)S(=O)(=O)n1ccnc1	–	–	–	–	·	·
CC(C)c1ccc(-c2nc(N3CCOCC3)[nH]c(=O)c2C#N)cc1	–	–	–	–	·	·
CC(C)n1cc(NC(=O)c2cc(-c3ccccc3)on2)cn1	23.6	–	–	–	–	–
CC(C)(C)c1csc(NC(=O)c2ccc3nccnc3c2)n1	–	–	–	–	·	·
COc1ccc(OCc2nc3ccccc3n2C(C)C)cc1	–	·	–	–	·	·
CCOC(=O)c1c(CSc2ccccc2)n(C)c2cc(Br)c(O)c(CN(C)C)c12	·	·	–	–	·	·
CN(C)S(=O)(=O)c1cccc(NC(=O)Cc2ccc(Cl)cc2)c1	–	–	–	–	·	·
CC(C)(C)c1ccc(CN2N=C(/C=C/c3ccccc3)CCC2=O)cc1	25	·	–	–	–	–
c1ccc(COc2ccccc2CNC2CCCC2)cc1	32	·	–	–	–	–
COc1cccc(C2=NOC(C(=O)NCc3ccc(F)cc3)C2)c1 (configuration not stated)	23	–	–	–	–	24
CCCCn1nc(C(=O)Oc2ccc3c(C)cc(=O)oc3c2)c2ccccc2c1=O	–	–	–	–	·	·
COCCCn1c(C)nc2c(c1=O)c1nc3ccccc3nc1n2CCc1ccccc1	–	–	–	–	·	·
Cc1cc(C)cc(OCC(=O)NCc2nc(-c3ccccc3)no2)c1	29	–	–	–	–	–
COc1ccc(Oc2cc(C(F)(F)F)cnc2C(N)=O)cc1	–	–	–	–	·	·
COC(=O)Nc1ccc(S(=O)(=O)NCc2ccccn2)cc1	41.3	·	–	–	–	–
CCCC(O)(CCC)C(=O)NN(C(=O)CCl)c1ccccc1	–	–	–	–	·	·
O=C(c1ccc(Cl)cc1)C1CCCN(Cc2cccn2-c2ccccn2)C1 (configuration not stated)	59	·	–	–	32	31
CCN(CC(N)=O)S(=O)(=O)c1ccc(Br)cc1	–	–	–	–	·	·
CCN(CC)CCN(Cc1cc2ccc(C)c(C)c2[nH]c1=O)C(=S)NCc1ccco1	27	·	–	–	–	–
Cc1cc(C(=O)CSc2nc3ccccc3[nH]2)c(C)n1CC1CCCO1 (configuration not stated)	26	–	–	–	42	–
Cc1nc(NCc2ccccn2)c2c3c(sc2n1)CCCC3	46	·	–	–	–	–
Cc1ccsc1C(=O)C1CCCN(Cc2cccn2-c2ccc(Cl)cn2)C1 (configuration not stated)	41	·	–	–	42	38
CSc1ccc(/C=N/n2c(C)cc(C)cc2=O)cc1	–	–	–	–	·	·
SMILES	NPY-Y1 antag	NPY-Y2 antag	NPY1 pot ag	NPY-Y2 PAM-ag	NPY1 antag conf	NPY2 antag ctr
CCOC(=O)C1=C(C)NC2=C(C(=O)CCC2)C1c1cc(OC)ccc1OC (configuration not stated)	–	–	–	–	·	·
Cc1ccc(C(C(=O)NC2CCCC2)N(Cc2ccc3c(c2)OCO3)C(=O)c2snc(C(N)=O)c2N)cc1 (configuration not stated)	·	·	–	–	·	·
CCCSc1nc(-n2ncc(C#N)c2N)c2c3c(sc2n1)CCC(C)C3 (configuration not stated)	21	–	–	–	–	–
COc1ccc(N(C)S(=O)(=O)c2ccc(Cl)c(C(=O)NCCc3ccc(Cl)cc3)c2)cc1	29	·	–	–	–	–
COc1ccc(S(=O)(=O)Nc2ccc(F)cc2)cc1N(C)S(=O)(=O)c1ccc(Cl)cc1	–	–	–	–	·	·
CO/N=C\C(=N\Nc1ccc(OC)cc1)C(=O)c1ccccc1	23	–	–	–	–	–
S=c1[nH]nc(-c2cc(-c3ccsc3)n[nH]2)n1-c1cccc2ccccc12	–	·	–	–	·	·
O=C(COc1ccc(Br)cc1CNC1CCCCC1)NCCc1ccccc1	27	·	–	–	–	–
O=C1C=C(c2ccccc2)CC(/C=C/c2ccccc2)C1 (configuration not stated)	23	–	–	–	–	–
O=C(NCc1ccccc1)c1ccccc1C(=O)c1ncc[nH]1	–	·	–	–	·	·
COc1ccc(N(C)S(=O)(=O)c2cccc3cccnc23)c(OC)c1	–	–	–	–	·	·
O=Cc1cc2ccccc2nc1SCc1ccc(Cl)c(Cl)c1	–	–	–	–	·	·
Cc1cccc(CSC2=NCCN2C(=O)c2ccc(S(=O)(=O)N(C)C)cc2)c1	–	·	–	–	·	·
CCCCCC(=O)Nc1cc(N(C)C)nc2ccccc12	–	–	–	–	·	·
Cc1nn(-c2ccccc2)c(Oc2ccc(F)cc2)c1/C=N/n1cnnc1	20.2	–	–	–	–	–
Clc1ccc(-c2nnc(-c3ccccc3Cl)o2)cc1	25	–	–	–	–	–
O=C(NC1CCCC1)C(c1ccsc1)N(C(=O)Cc1cccs1)c1ccccc1 (configuration not stated)	–	–	–	–	·	·
CCCOc1cc(CN2CCCCC2)cc(C(C)=O)c1	–	–	–	–	·	·
COc1ccc(-c2ccc(CCC(=O)O)n2-c2ccccc2O)cc1	·	·	–	–	·	·
O=C(Cc1cccs1)N(CC1CCCO1)C1(C(=O)NC2CCCC2)CCCCC1 (configuration not stated)	36	·	–	–	–	–
CO/N=C(\c1nonc1N)N1CCN(c2ccc(Cl)cc2[N+](=O)[O-])CC1	24	–	–	–	–	–
CN(c1ccccc1)P(=O)(N(C)c1ccccc1)N(C)c1ccccc1	34	·	–	–	30	20
CCOC(=O)c1[nH]c(C)c(C(=O)OCC(=O)NC(=O)NC(C)(C)C)c1C	21.3	–	–	–	–	–
Cc1cc2cc(C)c(NCCNC(=O)c3ccccc3)nc2cc1C	46	·	–	–	32	37
COC(=O)[C@@]1(Cc2ccc(OC)cc2)[C@H]2c3cc(C(=O)N(C)C)n(C[C@H](O)CO)c3C[C@H]2CN1C(=O)c1ccccc1	–	–	–	–	·	·
Cc1nn(Cc2ccccc2)c(Cl)c1C(=O)NCc1ccco1	–	·	–	–	·	·
CCOC(=O)c1c(-c2ccccc2)csc1NC(=O)CSc1nc(C)cc(C)n1	20.3	–	–	–	–	–
CCc1c(C)sc(NC(=O)c2cccs2)c1C(=O)OC(C)C	20	–	–	–	–	18
CC(C)CC1(C)NC(=O)N(CC(=O)Nc2cccc(S(=O)(=O)N(C)c3ccccc3)c2)C1=O (configuration not stated)	50.7	·	–	–	45.9	50.5
CC1CC(C)CN(C2CCN(Cc3cccnc3)CC2)C1 (configuration not stated)	20.8	–	–	–	–	–

Source: PubChem BioAssay
